# Calls of active or inactive are those of the source. The rule behind the calls is not given here.
# Legend:
# Assay type in all cases: cell-based
# [1] = Agonist activity at LXR in human HepG2 cells assessed as upregulation of FASN mRNA levels at 10 uM after 6 hrs by qPCR analysis
# How it was run: (§1)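 HepG2 cells treated with ligand (10 μM). Total RNA was extracted with TRIZOL; 2 µg was reverse-transcribed (1 h, 42 °C). SREBP1c, FASN and SCD1 transcripts were measured by qPCR. Mean ± SD of three biological samples; ANOVA with Dunnett's test.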
# [2] = Agonist activity at LXR in human HepG2 cells assessed as upregulation of SREBP1c mRNA levels at 10 uM after 6 hrs by qPCR analysis; how it was run: as §1
# [3] = Agonist activity at LXR in human U937 cells assessed as upregulation of SCD1 mRNA levels at 10 uM after 16 hrs by qPCR analysis
# [4] = Agonist activity at LXR in human U937 cells assessed as upregulation of FASN mRNA levels at 10 uM after 16 hrs by qPCR analysis
# [5] = Agonist activity at LXR in human U937 cells assessed as upregulation of SCD1 mRNA levels at 10 uM after 6 hrs by qPCR analysis relative to control; details: human, 6 h, 10 µM
# How it was run: (§2)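 U937 cells, 3x10⁶ in 10 ml RPMI with 10% FBS, differentiated with PMA 10 ng/ml for 72 h at 37 °C, then treated with ligand (10 μM) for 6 h. Total RNA was isolated with TRIZOL; 2 µg was reverse-transcribed for 1 h at 42 °C. Transcripts were measured by qPCR. Mean ± SD of three biological samples; ANOVA with Dunnett's test.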
# [6] = Agonist activity at LXR in human U937 cells assessed as upregulation of SREBP1c mRNA levels at 10 uM after 6 hrs by qPCR analysis; how it was run: as §2
# [7] = Agonist activity at LXR in human U937 cells assessed as upregulation of FASN mRNA levels at 10 uM after 6 hrs by qPCR analysis; how it was run: as §2
# Homo sapiens [8] = species on record: Homo sapiens; assay: Agonist activity at LXR in human U937 cells assessed as upregulation of ABCA1 mRNA levels at 10 uM after 6 hrs by qPCR analysis; how it was run: as §2
# Homo sapiens [9] = species on record: Homo sapiens; assay: Agonist activity at LXR in human U937 cells assessed as downregulation of LPS-induced TNFalpha mRNA expression at 10 uM after 6 hrs by qPCR analysis
# How it was run: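 PMA-differentiated U937 cells (10 ng/ml PMA, 72 h) were given LPS 100 ng/ml together with compound (10 μM) for 6 h. CCL2 and TNFα mRNA were measured by qPCR after TRIZOL RNA extraction and reverse transcription. Three biological samples per group, mean ± SD.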
# [10] = Agonist activity at LXR in human HepG2 cells assessed as upregulation of SCD1 mRNA levels at 10 uM after 6 hrs by qPCR analysis; how it was run: as §1
compound,measurement,setting,value
CC(C)CC[C@@H](O)[C@@H](C)[C@H]1CC[C@H]2[C@@H]3CC=C4C[C@@H](O)CC[C@]4(C)[C@H]3CC[C@]12C [22(R)-HYDROXYCHOLESTEROL],Activity,[1],Not Active
same,Activity,[2],Not Active
same,Activity,[3],Not Active
same,Activity,[4],Not Active
same,Activity,[5],Not Active
same,Activity,[6],Not Active
same,Activity,[7],Not Active
same,Activity,Homo sapiens [8],Active
same,Activity,Homo sapiens [9],Active
same,Activity,[10],Not Active
